Results from ChEMBL document CHEMBL2086363, “Lipophilic Isosteres of a π-π Stacking Interaction: New Inhibitors of the Bcl-2-Bak Protein-Protein Interaction” (ACS Med Chem Lett, 2012).

Columns and labels:
[1] = target: Apoptosis regulator Bcl-2/Bcl-2 homologous antagonist/killer (Homo sapiens, UniProt P10415); test: Inhibition of Bcl2-BAK interaction after 1 hr by surface plasmon resonance assay; format: protein assay
Method in brief: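 SPR measurement of Bcl-2–Bak binding inhibition. Each value is the average of at least two measurements, with duplicate EC50 values generated in each assay.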

MCL1-BAK1 complex = MCL1-BAK1 complex (Homo sapiens, UniProt Q07820); test: Inhibition of Mcl1-BAK interaction; format: protein-complex assay
Chain of MCL1-BAK1 complex (Q07820 whole entry): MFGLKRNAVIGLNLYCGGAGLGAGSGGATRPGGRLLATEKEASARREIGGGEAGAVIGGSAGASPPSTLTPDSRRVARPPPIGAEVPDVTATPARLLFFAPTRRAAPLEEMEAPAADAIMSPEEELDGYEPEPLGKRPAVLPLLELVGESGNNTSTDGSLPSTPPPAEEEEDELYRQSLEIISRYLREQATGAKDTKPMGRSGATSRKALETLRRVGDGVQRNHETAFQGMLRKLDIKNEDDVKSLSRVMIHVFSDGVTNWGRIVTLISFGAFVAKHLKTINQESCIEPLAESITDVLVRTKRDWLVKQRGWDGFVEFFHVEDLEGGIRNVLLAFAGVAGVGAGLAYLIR
Chain of MCL1-BAK1 complex (Q16611 whole entry, further chain): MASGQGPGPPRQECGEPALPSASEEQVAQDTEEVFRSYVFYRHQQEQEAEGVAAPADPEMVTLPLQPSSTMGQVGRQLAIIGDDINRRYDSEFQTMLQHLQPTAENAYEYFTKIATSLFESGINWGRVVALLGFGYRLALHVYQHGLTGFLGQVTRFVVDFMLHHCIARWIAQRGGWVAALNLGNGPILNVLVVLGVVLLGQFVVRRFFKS

Bcl-xL/BAK = Bcl-xL/BAK (Homo sapiens, UniProt Q07817); test: Inhibition of Bcl-XL-BAK interaction; format: protein assay
Chain of Bcl-xL/BAK (Q07817 whole entry): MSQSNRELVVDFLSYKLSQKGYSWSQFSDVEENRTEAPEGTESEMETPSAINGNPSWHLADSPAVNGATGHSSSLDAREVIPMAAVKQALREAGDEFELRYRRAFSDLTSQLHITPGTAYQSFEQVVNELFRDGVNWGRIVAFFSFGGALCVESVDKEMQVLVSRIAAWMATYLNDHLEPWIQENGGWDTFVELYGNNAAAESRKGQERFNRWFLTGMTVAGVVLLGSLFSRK
Chain of Bcl-xL/BAK (Q16611 whole entry, further chain): as the sequence (Q16611 whole entry, further chain) above

[2] = Clearance in Sprague-Dawley rat at 1 mg/kg, iv and 10 mg/kg, po; format: ADME, organism-based; details: in vivo
[3] = Volume of distribution at steady state in Sprague-Dawley rat at 1 mg/kg, iv and 10 mg/kg, po; format: ADME, organism-based; details: in vivo, read-out: Vdss
[4] = Half life in Sprague-Dawley rat at 1 mg/kg, iv and 10 mg/kg, po; format: ADME, organism-based; details: in vivo
[5] = Oral bioavailability in Sprague-Dawley rat at 10 mg/kg; format: ADME, organism-based; details: in vivo
[6] = Selectivity ratio of EC50 for Bcl-XL-BAK interaction to EC50 for Bcl2-BAK interaction

Chain of Apoptosis regulator Bcl-2/Bcl-2 homologous antagonist/killer (P10415 whole entry): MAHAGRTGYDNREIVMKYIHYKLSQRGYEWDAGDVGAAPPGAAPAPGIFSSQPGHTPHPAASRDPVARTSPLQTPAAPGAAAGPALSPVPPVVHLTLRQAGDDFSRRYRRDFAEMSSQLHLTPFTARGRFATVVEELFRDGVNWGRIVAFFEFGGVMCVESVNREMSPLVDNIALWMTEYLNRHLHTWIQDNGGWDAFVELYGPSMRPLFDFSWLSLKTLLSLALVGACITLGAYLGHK
Chain of Apoptosis regulator Bcl-2/Bcl-2 homologous antagonist/killer (Q16611 whole entry, further chain): as the sequence (Q16611 whole entry, further chain) above

Structure (SMILES)	EC50 [1]	IC50 (MCL1-BAK1 complex)	further results
CC1(C)[C@@]2(C)CC[C@H](CS(=O)(=O)NC(=O)c3ccc(N4CCN(Cc5ccccc5-c5ccc(Cl)cc5)CC4)cc3)[C@]1(C)C2	560 nM	> 50000 nM	
O=C(NS(=O)(=O)CC12CC3CC(CC1C3)C2)c1ccc(N2CCN(Cc3ccccc3-c3ccc(Cl)cc3)CC2)cc1	2660 nM	> 50000 nM	
CC(C)C(=O)NC12CC3CC(CC(CS(=O)(=O)NC(=O)c4ccc(N5CCN(Cc6ccccc6-c6ccc(Cl)cc6)CC5)cc4)(C3)C1)C2	160 nM		
CS(=O)(=O)NC(=O)c1ccc(N2CCN(Cc3ccccc3-c3ccc(Cl)cc3)CC2)cc1	8620 nM	> 50000 nM	
O=C(NS(=O)(=O)C12CC3CC(CC(C3)C1)C2)c1ccc(N2CCN(Cc3ccccc3-c3ccc(Cl)cc3)CC2)cc1	> 16000 nM	> 50000 nM	
O=C(NS(=O)(=O)CC12CC3CCC(CC(C3)C1)C2)c1ccc(N2CCN(Cc3ccccc3-c3ccc(Cl)cc3)CC2)cc1	120 nM	> 50000 nM	EC50 (Bcl-xL/BAK): 220 nM
CC(C)(C)C(=O)NC12CC3CC(CC(CS(=O)(=O)NC(=O)c4ccc(N5CCN(Cc6ccccc6-c6ccc(Cl)cc6)CC5)cc4)(C3)C1)C2	520 nM		
CC(=O)NC12CC3CC(CC(CS(=O)(=O)NC(=O)c4ccc(N5CCN(Cc6ccccc6-c6ccc(Cl)cc6)CC5)cc4)(C3)C1)C2	230 nM		
CCS(=O)(=O)NC(=O)c1ccc(N2CCN(Cc3ccccc3-c3ccc(Cl)cc3)CC2)cc1	5310 nM	> 50000 nM	
O=C(NS(=O)(=O)NC12CC3CC(CC(C3)C1)C2)c1ccc(N2CCN(Cc3ccccc3-c3ccc(Cl)cc3)CC2)cc1	2100 nM	> 50000 nM	
CC1(C)C2CC[C@]1(CS(=O)(=O)NC(=O)c1ccc(N3CCN(Cc4ccccc4-c4ccc(Cl)cc4)CC3)cc1)C(=O)C2	1020 nM	> 50000 nM	
CC12CC3CC(C1)CC(CS(=O)(=O)NC(=O)c1ccc(N4CCN(Cc5ccccc5-c5ccc(Cl)cc5)CC4)cc1)(C3)C2	1100 nM		
O=C(NS(=O)(=O)CC12CC3CC(CC(Br)(C3)C1)C2)c1ccc(N2CCN(Cc3ccccc3-c3ccc(Cl)cc3)CC2)cc1	670 nM		
O=C(NS(=O)(=O)CC12CC3CC(C1)CC(NC(=O)C1CC1)(C3)C2)c1ccc(N2CCN(Cc3ccccc3-c3ccc(Cl)cc3)CC2)cc1	210 nM		
CC(C)(C)S(=O)(=O)NC(=O)c1ccc(N2CCN(Cc3ccccc3-c3ccc(Cl)cc3)CC2)cc1	> 16000 nM	> 50000 nM	
O=C(NS(=O)(=O)CC12CC3CC(C1)CC(c1ccccc1)(C3)C2)c1ccc(N2CCN(Cc3ccccc3-c3ccc(Cl)cc3)CC2)cc1	1970 nM		
O=C(NS(=O)(=O)CC12CC3CC(C1)CC(OCCN1CCOCC1)(C3)C2)c1ccc(N2CCN(Cc3ccccc3-c3ccc(Cl)cc3)CC2)cc1	310 nM		
CC1(C)C2CC[C@@]1(CS(=O)(=O)NC(=O)c1ccc(N3CCN(Cc4ccccc4-c4ccc(Cl)cc4)CC3)cc1)C(=O)C2	1470 nM	> 50000 nM	
CC1(C)[C@]2(C)CC[C@@H](CS(=O)(=O)NC(=O)c3ccc(N4CCN(Cc5ccccc5-c5ccc(Cl)cc5)CC4)cc3)[C@@]1(C)C2	420 nM	> 50000 nM	EC50 (Bcl-xL/BAK): 580 nM
O=C(NS(=O)(=O)CC12CC3CC(CC(O)(C3)C1)C2)c1ccc(N2CCN(Cc3ccccc3-c3ccc(Cl)cc3)CC2)cc1	300 nM		clearance [2]: 16 mL/min/kg; Vd [3]: 1.2 L/kg; half-life [4]: 1.3 h; bioavailability [5]: > 100%
O=C(NS(=O)(=O)CCC12CC3CC(CC(C3)C1)C2)c1ccc(N2CCN(Cc3ccccc3-c3ccc(Cl)cc3)CC2)cc1	2810 nM	> 50000 nM	
O=C(NS(=O)(=O)CC12CC3CC(CC(F)(C3)C1)C2)c1ccc(N2CCN(Cc3ccccc3-c3ccc(Cl)cc3)CC2)cc1	480 nM		
O=C(NS(=O)(=O)CC12CC3CC(CC(C3)C1)C2)c1ccc(N2CCN(Cc3ccccc3-c3ccc(Cl)cc3)CC2)cc1	670 nM	> 50000 nM	EC50 (Bcl-xL/BAK): 2850 nM; Ratio EC50 [6]: 4.3; clearance [2]: 6 mL/min/kg; Vd [3]: 0.7 L/kg; half-life [4]: 1.3 h; bioavailability [5]: 66%
